RGS4 pot: potentiators or activators of RGS4 | HEK293 M3R/inducible RGS4, carbachol calcium flux Fluo4; active compounds read low | B-score at 10 µM | hit rate 0.92% among 310,000;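 active = B-score of the integrated calcium signal more than 4 SD below the library mean, with starting fluorescence not abnormally high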;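 note: negative B-score means reduced calcium response which marks RGS4 activation or potentiation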
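Test system: HEK293 cells with stable M3R and inducible RGS4; also added: carbachol at ECmax as muscarinic agonist stimulus; schedule: dye loading 30 min 37 °C, buffer rest 30 min RT; technique: kinetic calcium fluorescence imaging with Fluo4-AM dye, 2 µM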
MrgX1 antagonist: human MrgX1 receptor antagonism, primary screen; Q96LB2; MRGX1-HEK293 calcium flux, Fluo-4, BAM8-22 antagonism; active compounds read low; B-score at 10 µM; hit rate 1.3% among 310,000; AID 588676;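 active = calcium-response B-score plate-corrected more than 3 library SD below zero, starting fluorescence within 5 deviations, no agonist response on first addition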;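 note: peak minus trough fluorescence over baseline after final BAM8-22 challenge near maximal dose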
Target sequence (Q96LB2 whole entry, looked up): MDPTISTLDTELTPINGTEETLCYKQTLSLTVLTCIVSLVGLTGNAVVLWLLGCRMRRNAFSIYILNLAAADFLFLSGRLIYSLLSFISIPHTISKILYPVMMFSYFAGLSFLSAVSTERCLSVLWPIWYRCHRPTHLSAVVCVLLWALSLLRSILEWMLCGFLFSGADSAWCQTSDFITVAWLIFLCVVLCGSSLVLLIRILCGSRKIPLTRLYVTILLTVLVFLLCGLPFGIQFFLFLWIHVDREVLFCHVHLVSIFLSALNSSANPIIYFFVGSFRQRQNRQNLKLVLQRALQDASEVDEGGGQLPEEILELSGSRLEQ
MrgX1 agonist: human MrgX1 receptor agonism, primary screen. Q96LB2. MrgX1-HEK293 cells, Fluo-4 calcium fluorescence, agonist mode; active compounds read high. B-score at 10 µM. hit rate 0.44% among 310,000. AID 588627;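 active = calcium response B-score plate-corrected fluorescence ratio at least 3 library SD, with starting fluorescence B-score inside 5 SD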
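Material: HEK293 cells stably expressing human MrgX1 receptor | Quantity: 15,000 cells per well | Times: Cells plated overnight, dye loaded 0.5 h 37 °C, 0.5 h room temperature | Measured by: Kinetic Fluo-4 NW fluorescence of intracellular calcium | Control set: Positive and negative controls per plate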
MrgX1 allo act: human MrgX1 positive allosteric modulation, primary screen. Q96LB2. MrgX1-HEK293, Fluo-4 calcium flux, FDSS; active compounds read high. B-score at 10 µM. hit rate 0.63% among 310,000. AID 588675;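 active = plate-corrected calcium response at least 3 library SD above typical, normal starting fluorescence, not activating the receptor alone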;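 note: compound read alongside a low EC10 to EC30 dose of BAM8-22 agonist; peak minus trough fluorescence over baseline measured at the second addition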
RGS4 inh: human RGS4 inhibition; B-score at 10 µM; HEK293 M3R/RGS4 inducible, Fluo-4 calcium flux; active compounds read high; triggered by carbachol at its EC20; hit rate 0.45% among 310,000; P49798;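 active = B-score, a plate-corrected calcium signal, over three deviations above library mean, with baseline fluorescence within five deviations of library mean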;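 note: RGS4 expression induced by doxycycline in cells with stable M3 receptor; B-score is computed from the integrated fluorescence ratio over baseline after carbachol; higher B-score means a larger calcium signal and so more RGS4 inhibition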
Target sequence (P49798 whole entry, looked up): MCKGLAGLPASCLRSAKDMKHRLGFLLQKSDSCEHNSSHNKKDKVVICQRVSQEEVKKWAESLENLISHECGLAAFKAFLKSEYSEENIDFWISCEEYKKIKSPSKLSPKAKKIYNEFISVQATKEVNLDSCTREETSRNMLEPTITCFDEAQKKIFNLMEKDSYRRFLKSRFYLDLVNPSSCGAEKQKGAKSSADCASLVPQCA
Active calls of the source: *; i = inactive; . = not tested or not shown. Most compounds without a hit are left out; they make up all but 3.5% or so of the library.

SMILES	RGS4 pot	MrgX1 antagonist	MrgX1 agonist	MrgX1 allo act	RGS4 inh
N#CC(C#N)=C1C=CC=CN1/C(=C\c1ccco1)C(=O)c1ccccc1	.	i	i	i	.
O=C(COc1ccc(/C=C\[N+](=O)[O-])cc1)N1CCOCC1	i	i	34.9*	i	i
COc1ccc(C2NC(=O)NC(O)(C(F)(F)F)C2C(=O)c2ccc(C)cc2)cc1 (configuration not stated)	-7.56*	i	i	i	i
CC1=C(C(=O)Nc2ccccc2)C(c2ccco2)C(C#N)=C(SCc2ccccc2)N1 (configuration not stated)	i	i	i	i	i
CCN(CC)C(=O)C1CC(=O)OC12CCCCC2 (configuration not stated)	i	i	i	i	i
Cc1nn(-c2ccccc2)c(Cl)c1/C=C1/C(=N)N2N=C(C(C)C)SC2=NC1=O	i	i	i	9.63*	i
Cc1c(Br)c([N+](=O)[O-])nn1CCCC(=O)N1CCN(c2ccccc2)CC1	i	i	i	i	i
Cc1ccc(C)c(N2CCN(C(=O)Cn3c(=O)oc4cc(S(=O)(=O)N5CCCC5)ccc43)CC2)c1	i	i	i	i	i
CC1(C)CCc2c([nH]c3ccccc3c2=O)O1	-7*	i	i	i	i
Cc1ccc(S(=O)(=O)N2CCC(=O)N(C(COCc3cccc(C(F)(F)F)c3)Cc3ccccc3)CC2)cc1 (configuration not stated)	i	-4.52*	i	i	i
Cc1cc(OCC(=O)Nc2ccc(N3CCN(C(=O)c4ccco4)CC3)cc2)cc(C)c1Cl	i	i	i	i	i
COc1cccc(CNC(=O)c2ccc(C3SCCS3)cc2)c1	i	i	i	i	i
CN(CCCOc1ccccc1F)Cc1ccccc1	i	i	i	i	i
CN(C(=O)COC(=O)c1ccccc1Nc1ccccc1)c1c(N)n(Cc2ccccc2)c(=O)[nH]c1=O	i	-7*	i	i	i
CC(C)C[C@@H](C(=O)NCc1ccco1)N1C(=O)N2CCc3c([nH]c4ccccc34)[C@@]2(C)C1=O	i	i	i	i	i
COc1ccccc1NC(=O)/C(C#N)=C/c1ccncc1	i	i	i	i	i
COCCN1CCN(C(=O)c2ccc3nc(Cc4ccc(OC)c(OC)c4)oc3c2)CC1	i	-5.9*	i	i	i
O=C(c1ccc([N+](=O)[O-])cc1)N1CCSC1c1cccc(Cl)c1 (configuration not stated)	-7.53*	i	i	i	i
COc1ccc(NC(=O)CN(C)C(=O)c2cc(-c3ccc(Cl)cc3)nc3ccccc23)cc1	-7.95*	i	i	i	i
CCOc1ccc(C(=O)NCC(=O)NNC(=O)C2COc3ccccc3O2)cc1OCC (configuration not stated)	i	-5.38*	i	i	i
CCc1ccc(S(=O)(=O)/N=C2\C=C(NS(=O)(=O)c3ccccc3)C(=O)c3ccccc32)cc1	i	.	.	.	i
CCN(CC(=O)Nc1cccc(OC)c1)c1ncnc2sc(C)c(C)c12	i	i	i	i	i
COc1ccc(C(=O)/C=C2/C(=O)Nc3ccccc32)cc1OC	i	i	i	i	12.4*
CC(C)Cn1c(-c2ccncc2)n[nH]c1=S	i	i	i	i	i
O=C(O)CCC(=O)Nc1sc2c(c1C(=O)NCc1ccccc1)CCCC2	i	i	i	i	i
SMILES	RGS4 pot	MrgX1 antagonist	MrgX1 agonist	MrgX1 allo act	RGS4 inh
CCN1CCCC1CNC(=O)CCNC(=O)c1cc(OC)c(OC)c(OC)c1 (configuration not stated)	i	-6.5*	i	i	i
O=C(CN1CCCCCC1)N1c2ccccc2C=Cc2ccccc21	-7.61*	i	i	i	i
Cc1c(Cl)cccc1NC(=O)CN1CCN(CCN=CC2=C(O)CC(c3ccccc3)CC2=O)CC1 (configuration not stated)	i	i	i	i	i
CCC(Oc1ccc2c(=O)c(-c3ccccc3OC)coc2c1)C(=O)OCc1ccccc1 (configuration not stated)	-7.61*	i	i	i	i
COc1cc(/C=C2\C(=N)N3N=CSC3=NC2=O)cc(Br)c1OC(=O)c1ccco1	i	i	34.1*	i	i
Cc1ccc(-c2ccc(/C=C3\SC(N4CCOCC4)=NC3=O)o2)cc1	i	i	i	i	i
COc1ccc(OC)c(/C=N/Nc2nc(C)cc(=O)[nH]2)c1	i	i	i	i	i
O=C1Nc2ccc(Br)cc2/C1=C/c1ccc(C(=O)O)cc1	i	i	i	i	8.01*
O=[N+]([O-])c1cccc(C2CC(c3ccccc3)=NN2c2ccccc2)c1 (configuration not stated)	i	-7.63*	i	i	i
O=C1C2C3C=CC(CC3)C2C(=O)N1c1ccc(Cl)cc1Cl (configuration not stated)	i	i	i	i	i
COC(=O)C1=NN(C(=O)c2ccccc2)C(O)(c2ccc([N+](=O)[O-])cc2)C1 (configuration not stated)	i	i	53.7*	i	i
CCN(CC)CCCN1C(=O)c2oc3ccccc3c(=O)c2C1c1cccs1 (configuration not stated)	i	i	i	10.9*	i
COc1ccc(C2=CC(=O)C=CC2=O)cc1	i	.	.	.	i
COc1ccccc1C(=O)NC(CCSC)C(=O)NCCCn1nc(C)cc1C (configuration not stated)	i	i	i	i	i
COC(=O)CC1=NN(c2nc3ccccc3s2)C(=O)/C1=C/N(C)C	i	i	i	15.1*	i
COc1ccc(-c2cc(=O)oc3c(C)c(O)ccc23)cc1	i	i	i	i	i
O=C(c1ccnc(Cl)c1)N1CCCC(N2CCN(c3ccccc3F)CC2)C1 (configuration not stated)	i	i	i	i	i
COc1ccc(-c2csc(N=C(N)N)n2)cc1	i	i	i	i	i
Cc1ccc(NC2=NC(c3ccc(F)cc3)n3c(nc(C)cc3=O)N2)c(C)c1 (configuration not stated)	i	i	i	i	i
CCOc1cc(/C=N/NC(=O)c2nn(C)cc2Br)ccc1OCc1ccccc1	i	-6.81*	i	i	i
CCCCCN1C(=O)/C(=C/c2c(N3CCc4ccccc4C3)nc3ccccn3c2=O)SC1=S	i	-8.67*	i	i	i
Cc1ccc(-c2nc3sc4c(c3c(=O)n2N)CCCC4)cc1	i	i	i	13.4*	i
CC1(C)Oc2ccc3ccc(=O)oc3c2/C(=C/Nc2ccccc2)C1=O	i	i	i	i	i
CCC1CCCCN1CCCNC(=O)c1ccc2c(c1)N(Cc1ccc(F)cc1)C(=O)c1ccccc1S2=O (configuration not stated)	-8.44*	i	i	i	i
CSCC[C@H](NC(=O)c1ccc2ccccc2c1)C(=O)N1CCC2(CC1)NCCc1[nH]cnc12	-7.61*	i	i	i	i

From PubChem BioAssay
